Tests used:
[1] = biological target: T1, UDP-glucuronosyltransferase 1A3 (Homo sapiens, UniProt P35503); experiment: (§1) Activity of human UGT1A3 expressed in microsomes isolated from baculovirus infected insect cell assessed as enzyme-mediated 3-(4-((6-methoxy-1-methyl-1H-benzo[d]imidazol-2-yl)methoxy)phenyl)-2-(methylthio)propanoic acid formation at 20 uM after 4 hrs by radio-HPLC/LC-MS/MS analysis in presence of NADPH-generating system/SAM and UDPGA/SAM in presence of UDPGA and UDPGA/SAM; type: ADME
T1 sequence (P35503 whole entry): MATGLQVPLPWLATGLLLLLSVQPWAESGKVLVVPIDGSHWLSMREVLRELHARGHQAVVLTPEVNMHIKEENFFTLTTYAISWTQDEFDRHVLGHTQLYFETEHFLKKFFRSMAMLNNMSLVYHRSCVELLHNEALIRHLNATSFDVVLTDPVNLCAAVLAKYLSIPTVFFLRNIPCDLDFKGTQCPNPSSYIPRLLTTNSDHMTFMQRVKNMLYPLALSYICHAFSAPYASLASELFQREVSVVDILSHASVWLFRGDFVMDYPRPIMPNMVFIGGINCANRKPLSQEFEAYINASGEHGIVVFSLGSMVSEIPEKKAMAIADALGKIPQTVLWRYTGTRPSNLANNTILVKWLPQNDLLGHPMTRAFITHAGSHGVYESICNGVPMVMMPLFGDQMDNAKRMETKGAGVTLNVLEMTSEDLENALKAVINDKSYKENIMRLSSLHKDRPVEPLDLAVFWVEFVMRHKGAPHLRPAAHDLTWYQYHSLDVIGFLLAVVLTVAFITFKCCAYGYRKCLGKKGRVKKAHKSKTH

[2] = biological target: T1, UDP-glucuronosyltransferase 1A3; experiment: (§2) Activity of human UGT1A3 expressed in microsomes isolated from baculovirus infected insect cell assessed as enzyme-mediated (2S,3S,4S,5R,6R)-3,4,5-trihydroxy-6-(5-(4-((6-methoxy-1-methyl-1H-benzo[d]imidazol-2-yl)methoxy)benzyl)-2,4-dioxothiazolidin-3-yl)tetrahydro-2H-pyran-2-carboxylic acid formation at 20 uM after 4 hrs by radio-HPLC/LC-MS/MS analysis in presence of UDPGA and UDPGA/SAM; type: ADME
In short: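 Alamethicin (50 μg/mg protein, 15 min on ice) pretreated expressed human UGT microsomes (1 mg/ml protein) from baculovirus-infected insect cells. Incubation with [¹⁴C]rivoglitazone (20 μM) in 100 mM Tris-HCl (pH 7.5) with 10 mM MgCl₂, started by 5 mM UDPGA, 4 h at 37°C with shaking. UGT insect-cell control supersomes were run alongside. Acetonitrile stop, concentrated supernatant analysed by radio-HPLC, LC-MS and LC-MS/MS.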

[3] = biological target: T2, UDP-glucuronosyltransferase 2B7 (Homo sapiens, UniProt P16662); experiment: as §1, with “UGT2B7” for “UGT1A3”; type: ADME
T2 sequence (P16662 whole entry): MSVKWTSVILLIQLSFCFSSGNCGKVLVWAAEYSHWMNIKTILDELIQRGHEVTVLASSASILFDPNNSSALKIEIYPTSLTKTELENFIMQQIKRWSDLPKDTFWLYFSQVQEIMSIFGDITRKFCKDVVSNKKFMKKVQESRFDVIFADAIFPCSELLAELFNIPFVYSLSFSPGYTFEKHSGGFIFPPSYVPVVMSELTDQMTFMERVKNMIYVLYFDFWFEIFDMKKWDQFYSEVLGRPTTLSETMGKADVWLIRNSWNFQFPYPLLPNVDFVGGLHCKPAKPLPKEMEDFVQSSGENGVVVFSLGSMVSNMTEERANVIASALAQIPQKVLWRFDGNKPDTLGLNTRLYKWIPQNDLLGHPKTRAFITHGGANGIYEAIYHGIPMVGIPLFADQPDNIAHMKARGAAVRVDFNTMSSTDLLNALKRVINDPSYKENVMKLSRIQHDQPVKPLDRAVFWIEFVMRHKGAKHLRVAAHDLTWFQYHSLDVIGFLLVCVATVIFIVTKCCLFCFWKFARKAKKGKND

[4] = biological target: T2, UDP-glucuronosyltransferase 2B7; experiment: Activity of human UGT2B7 expressed in microsomes isolated from baculovirus infected insect cell assessed as enzyme-mediated 5-(4-((6-methoxy-1H-benzo[d]imidazol-2-yl)methoxy)benzyl)thiazolidine-2,4-dione formation at 20 uM after 4 hrs by radio-HPLC/LC-MS/MS analysis in presence of NADPH-generating system and NADPH-generating system/SAM in presence of UDPGA and UDPGA/SAM; type: ADME
[5] = Drug metabolism in human hepatocytes assessed as formation of (2S,3S,4S,5R,6R)-6-((1-carboxy-2-(4-((6-methoxy-1-methyl-1H-benzo[d]imidazol-2-yl)methoxy)phenyl)ethylthio)carbonylamino)-3,4,5-trihydroxytetrahydro-2H-pyran-2-carboxylic acid at 30 uM after 3 hrs by radio-HPLC/LC-MS/MS analysis in presence of UDPGA and UDPGA/SAM; type: ADME, cell-based, Hepatocyte
[6] = biological target: T2, UDP-glucuronosyltransferase 2B7; experiment: Activity of human UGT2B7 expressed in microsomes isolated from baculovirus infected insect cell assessed as enzyme-mediated 2-mercapto-3-(4-((6-methoxy-1-methyl-1H-benzo[d]imidazol-2-yl)methoxy)phenyl)propanoic acid formation at 20 uM after 4 hrs by radio-HPLC/LC-MS/MS analysis in presence of UDPGA, UDPGA/SAM and NADPH-generating system in presence of UDPGA and UDPGA/SAM; type: ADME
Cytochrome P450 2C19 = Cytochrome P450 2C19 (Homo sapiens, UniProt P33261); experiment: Activity of human CYP2C19 expressed in microsomes isolated from baculovirus infected insect cell assessed as enzyme-mediated 2-hydroxy-3-(4-((6-methoxy-1-methyl-1H-benzo[d]imidazol-2-yl)methoxy)phenyl)propanamide formation at 20 uM after 2 hrs by radio-HPLC/LC-MS/MS analysis in presence of NADPH-generating system and NADPH-generating system/SAM; type: ADME
Chain of Cytochrome P450 2C19 (P33261 whole entry): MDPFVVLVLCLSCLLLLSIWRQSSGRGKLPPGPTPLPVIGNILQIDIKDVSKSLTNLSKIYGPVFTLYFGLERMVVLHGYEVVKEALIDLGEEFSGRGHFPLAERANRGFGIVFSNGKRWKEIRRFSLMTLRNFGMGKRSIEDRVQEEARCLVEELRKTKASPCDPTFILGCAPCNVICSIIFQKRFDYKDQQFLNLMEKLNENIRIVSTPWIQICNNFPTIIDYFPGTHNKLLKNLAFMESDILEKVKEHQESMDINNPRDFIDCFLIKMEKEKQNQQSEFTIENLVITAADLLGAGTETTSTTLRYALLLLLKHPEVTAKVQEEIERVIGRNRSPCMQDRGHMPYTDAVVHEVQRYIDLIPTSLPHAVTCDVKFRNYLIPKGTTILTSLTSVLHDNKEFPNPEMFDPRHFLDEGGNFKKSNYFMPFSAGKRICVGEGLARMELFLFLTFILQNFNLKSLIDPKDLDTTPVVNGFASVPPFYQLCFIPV
In short: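 Baculovirus/insect-cell microsomes expressing single human CYPs, 1 mg/ml protein, with 50 mM potassium phosphate (pH 7.4) or 100 mM Tris-HCl (pH 7.5). NADPH-generating system: 2 mM NADP⁺, 20 mM glucose 6-phosphate, 2 units/ml G6PDH, 10 mM MgCl₂. [¹⁴C]rivoglitazone at 20 μM, 2 h at 37°C with shaking. Control used insect-cell control supersomes. Stopped with acetonitrile; supernatant concentrated under nitrogen; metabolites analysed by radio-HPLC, LC-MS and LC-MS/MS.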

Cytochrome P450 1A2 = biological target: T3, Cytochrome P450 1A2 (Homo sapiens, UniProt P05177); experiment: as §2, with “human CYP1A2” for “human UGT1A3”, “after 2” for “after 4”; type: ADME
T3 sequence (P05177 whole entry): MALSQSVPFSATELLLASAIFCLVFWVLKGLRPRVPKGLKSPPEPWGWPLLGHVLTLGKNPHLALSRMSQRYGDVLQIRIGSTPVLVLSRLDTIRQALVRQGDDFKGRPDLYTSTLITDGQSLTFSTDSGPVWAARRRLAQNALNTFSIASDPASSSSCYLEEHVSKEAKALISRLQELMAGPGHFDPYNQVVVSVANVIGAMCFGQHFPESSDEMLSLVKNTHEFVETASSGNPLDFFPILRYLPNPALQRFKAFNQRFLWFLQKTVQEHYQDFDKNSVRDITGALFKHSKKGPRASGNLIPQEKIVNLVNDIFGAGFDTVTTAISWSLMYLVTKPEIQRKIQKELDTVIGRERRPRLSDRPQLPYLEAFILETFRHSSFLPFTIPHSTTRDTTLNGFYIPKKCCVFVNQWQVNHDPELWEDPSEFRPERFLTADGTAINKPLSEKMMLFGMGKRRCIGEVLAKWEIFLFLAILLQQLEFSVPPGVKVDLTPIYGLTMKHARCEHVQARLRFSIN

Drug metabolism [1]: metabolite_not_detected | Drug metabolism [2]: metabolite_detected | Drug metabolism [3]: metabolite_not_detected | Drug metabolism [4]: metabolite_not_detected | Drug metabolism [5]: metabolite_detected | Drug metabolism [6]: metabolite_detected | Drug metabolism (Cytochrome P450 2C19): metabolite_detected | Drug metabolism (Cytochrome P450 1A2): metabolite_not_detected
Structure (SMILES): COc1ccc2nc(COc3ccc(C[14CH]4SC(=O)NC4=O)cc3)n(C)c2c1.Cl (racemic)

Reference: ChEMBL document CHEMBL3526048, “In vitro metabolism of rivoglitazone, a novel peroxisome proliferator-activated receptor γ agonist, in rat, monkey, and human liver microsomes and freshly isolated hepatocytes” (Drug Metab Dispos, 2011)
